# A number with no mark means an inactive call. Inconclusive results are not listed. The source made the active and inactive calls.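 The calls were made as follows, unless noted: active = growth inhibition above 25% in both replicates, a cutoff set 3 SD above the mean; inconclusive = above 25% in only one replicate; inactive = the rest.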
# Experiments:
# [1] = OD615 S. cerevisiae growth inhibition, permissive medium, pilot counter-assay, permissive growth control for S. cerevisiae lifespan shortening project (AID 705); settings: OD615, 24 h, at 10 µM, active compounds read high
# Method in brief: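 assay system = Saccharomyces cerevisiae strain carrying genetically modified DeaD replicative-lifespan system | medium = SC raffinose/galactose permissive medium | dosing = 10 µM single dose, 0.25% DMSO | schedule = 24 h compound exposure at 30 °C after 4 h pre-growth | measured by = OD at 615 nm | read-out basis = growth inhibition from lowered OD615 after 24 h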
# [2] = Restrictive medium S. cerevisiae growth inhibition, OD615, pilot screen of yeast lifespan reduction project, restrictive growth control (AID 706;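 active = growth inhibition above a set limit, 3 SD over mean compound inhibition, in both replicates, cut at about 43% in these data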;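 also: modified DeaD lifespan yeast strain shifted to restrictive glucose medium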); settings: OD615, 48 h, at 10 µM, active compounds read high
# Method in brief: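 Buffer or medium: CSMM-D glucose medium. Material: genetically modified Saccharomyces cerevisiae, DeaD replicative lifespan assay strain. Times: 48 h compound exposure at 30 °C. Measured by: optical density at 615 nm.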
# [3] = viability gain of MRP-1-high H69AR cells under doxorubicin, pilot screen, MRP-1 activator project, CellTiter-Glo, duplicate (AID 807;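 active = viability increase at or above a cutoff of the median across tested compounds plus 3 SD, cut at about 8.5% in these data, passing the limit was not always enough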;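 also: compound pretreatment 18-22 h then 72 h combined with doxorubicin; 0% = doxorubicin alone and 100% = vehicle without doxorubicin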); settings: H69AR viability with doxorubicin, CellTiter-Glo luminescence; at 10 µM; active compounds read high
# [4] = growth suppression of beta-catenin knockout HCT116, pilot screen, human colon tumor cells (AID 823;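 active = cell viability at or below a set limit in both duplicate runs, the limit being the all-compound median minus 4 SD, cut at about 23% in these data, passing the limit was not always enough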;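 also: 0% = wells killed by 20 µM Hyamine and 100% = untreated DMSO cell wells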); settings: CellTiter-Glo, 60 h, at 10 µM, active compounds read low
# [5] = growth suppression of PTEN-deleted HCT116, pilot screen, cell-based, HCT116 clonal line, CellTiter-Glo (AID 824;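 active = viability at or below 27.92% in each of two runs, the all-compound median minus 4 SD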;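 also: 0% = 20 µM Hyamine control and 100% = vehicle cell control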); settings: 60 h, at 10 µM, active compounds read low
# [6] = inhibitors of the yeast RAM network, pilot screen, dse1pr::URA3 reporter, 5-FOA selection (AID 869;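 active = inhibition over a set limit, the all-compound mean plus 3 SD, in both replicate runs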;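 also: 0% = DMSO wells with no growth and 100% = 10 µM 1-NA-PP1 with full growth; RAM network block rescues cells from 5-FOA so hits raise OD615 growth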); settings: S. cerevisiae dse1pr::URA3 5-FOA growth, OD615, 2 d; at 10 µM; active compounds read high; strain carries analog-sensitive mutant Cbk1 kinase
# [7] = RAM signaling pathway blockade in yeast – S. cerevisiae, Pdr1DBD-CYC8 efflux-inhibited sensitized strain, primary screen (AID 1298;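 active = RAM network inhibition above 8.4% in each of two replicates, 3 SD over the compound average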;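 also: 0% = DMSO untreated cells without growth and 100% = 10 µM 1-NA-PP1 full growth; higher means more yeast growth rescued from 5-FOA killing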); settings: S. cerevisiae cbk1-as DSE1-URA3 strain, 5-FOA growth OD615, 2 d; at 50 µM; active compounds read high
SMILES,growth inhibition [1] [%],growth inhibition [2],viability increase [3] [%],viability [4] [%],viability [5] [%],inhibition [6] [%],RAM network inhibition [7] [%]
COCc1cc(C)nc2sc(C(=O)Nc3nccs3)c(N)c12,-7.22,11.6%,-5.32,109,97.5,0.145,2.07
CCOC(=O)c1cccc(NC(=O)Cn2cc3c(n2)CCC(C)C3)c1 (stereo unspecified),4.72,17.6%,-0.48,101,92.3,1.12,0.81
CCOc1ccc(N(CC(=O)Nc2ccc(C)cc2)S(=O)(=O)c2c(C)noc2C)cc1,-18.5,-19.6%,-3.45,79.4,67.4,1.29,4.04
Cc1ccc(-n2ncc3c(=O)[nH]c(SCC(=O)N4CCC(C)CC4)nc32)cc1C,-0.265,-3.58%,-5.08,89,85.3,1.89,2.86
CCCCN(C(=O)NC(=O)C1=C(N2CCOCC2)/C(=C/c2ccccc2)CC1)S(C)(=O)=O,-2.54,-6.07%,-2.95,86.1,89.8,0.17,-0.73
COc1ccc(CN2CCCCC2c2cccnc2)c(OC)c1C (stereo unspecified),-1.37,0.92%,-2.86,92.1,99,1.25,1.37
CCCC(=O)Nc1nc2ccc(OC)cc2s1,-15.5,-17.6%,1.29,93.8,80.7,0.5,2.32
O=c1nc(-c2ccccc2)cn[nH]1,-4.61,-4.27%,-0.11,101,105,1.29,2.6
Cn1c(=O)c2c(SCC(=O)c3ccccc3)nc(C3CC3)nc2n(C)c1=O,13.4,7.46%,-2.05,76.8,77.8,1.17,-1.03
CCN1CCN(C(=O)Cn2c(=O)sc3ccccc32)CC1,-10.6,4.76%,-2.64,107,96.6,-0.225,0.05
CC1(C)Oc2ccc3ccc(=O)oc3c2-c2cnoc21,0.81,5.33%,-0.4,104,96.3,1.08,4.79
COc1ccccc1NC(=O)CSc1nnnn1C,-4.16,-6.61%,-1.03,105,96.4,1.37,3.12
N=c1sccn1CC(=O)Nc1ccccc1-c1ccccc1,-5.55,-3.2%,-2.08,94.3,95.8,2.95,3.6
Cc1cc(NCc2ccco2)nc2cc(O)ccc12,-11.9,-28.8%,-5.57,92.7,93.4,1.35,1.95
N#CC1=C2C=CC=CN2CC1=O,-23.9,-15.7%,-2.42,91.2,93.1,1.7,2.23
COc1ccc(C2C(C(=O)N3CCCCC3)c3ccccc3C(=O)N2C)cc1 (stereo unspecified),-2.93,-8.27%,-2.9,92.3,91.2,0.375,2.69
O=C(CN1C(=O)c2ccccc2S1(=O)=O)NC1CC2CCC1C2 (stereo unspecified),0.325,-9.88%,-1.68,98.6,89.9,1.11,-0.63

SMILES,growth inhibition [1] [%],growth inhibition [2],viability increase [3] [%],viability [4] [%],viability [5] [%],inhibition [6] [%],RAM network inhibition [7] [%]
C=CCOC(=O)C1=C(C)NC(=O)NC1/C=C/c1ccccc1 (stereo unspecified),-5.98,-13.1%,-0.12,92.5,95,2.77,8.11
O=C(O)COc1ccc(Br)cc1/C=N/O,5.41,3.78%,-2.11,92.7,85.4,0.975,2.5
Cc1cc(Nc2cccc(Cl)c2C)n2ncnc2n1,-2.94,-1.32%,-1.11,94.2,95,2.26,2.35
CC(C)Nc1ncnc2c1cnn2-c1ccc(Cl)cc1,5.42,-5.25%,-3.14,83.3,72.6,1.14,-0.94
O=C(Nc1ccccc1F)C1CCCN(S(=O)(=O)c2cccc3cccnc23)C1 (stereo unspecified),-3.46,-7.69%,-1.63,92.3,88.8,1.49,2.96
O=C(NCCc1ccccc1)C1CCN(S(=O)(=O)c2cccnc2)CC1,-7.37,0.25%,-0.16,104,94.8,1.88,1.62
Cc1cccc(Nc2ncnc3nc[nH]c23)c1,3.02,32.5%,-1.96,101,97.6,2.31,3.11
COc1ccccc1C(=O)n1nc(-c2cccnc2)nc1N,-10.2,-5.6%,-0.72,106,105,2.24,0.59
CCCN1C(=O)c2cc(C(=O)Nc3ccccc3CC)ccc2C1O (stereo unspecified),-6.36,-1.31%,-0.05,101,108,0.77,3.59
NC(=O)C1CCN(C(=O)c2cc3ccccn3n2)CC1,0.24,-0.18%,-0.34,103,98.2,0.505,1.35
CCCCOc1ccccc1NC(=O)CC1SC(=NCC)N(CC)C1=O (stereo unspecified),-9.35,-0.705%,-2.29,85.6,81.3,1.08,2.04
CCOC(=O)CNC(=O)Cn1cnc2sc(C)c(S(=O)(=O)N3CCC(C)CC3)c2c1=O,-5.06,-1.62%,-2.55,94,93.6,0.32,4.1
Cc1onc(-c2ccccc2Cl)c1C(=O)NCCN1Cc2ccccc2C1=O,-0.695,4.3%,-4.11,102,90.5,0.375,0.31
O=C(C1CC1)N1CCc2cc(Br)cc(S(=O)(=O)NC3CCCCC3)c21,-3.11,-25.8%,1.71,88.5,89.4,0.275,5.54
CC1(C)CC(n2c(NCCO)nc3c(c2=O)C2(CCCC2)Cc2ccccc2-3)CCO1 (stereo unspecified),11.7,2.4%,-6.73,96.2,93.4,0.65,7.43
COc1ccccc1-c1nnc(NC(=O)C(C)SC2=NCCS2)s1 (stereo unspecified),5.92,48.7% (active),-4.43,83.4,91.2,-0.115,6.22

# Source: PubChem BioAssay
